Tb MetRS inh = Trypanosoma brucei MetRS inhibition; purified T. brucei MetRS, ATP depletion, Kinase-Glo luminescence; AID 624268; 360,000 compounds, 0.4% hits; inhibition, % at 11.9 µM;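 active = inhibition above a per-plate cutoff of the control wells' mean inhibition plus 3 SD, cut at about 5.5% in these data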;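 note: 0% = DMSO wells median and 100% = median of wells with control inhibitor compound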
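Material – parasite MetRS enzyme · Medium – HEPES-MgCl2-KCl buffer plus DTT, spermine, BSA, pyrophosphatase · Reagent – ATP, methionine and E. coli bulk tRNA substrates · Times – 15 min enzyme-compound preincubation, 2 h reaction, 10 min detection, 25 °C · Measured by – luminescence of leftover ATP · Evaluation – percent inhibition relative to median high and low control wells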
MPTP block = inhibitors of mitochondrial permeability transition pore; isolated mouse mitochondria, Ca2+ swelling absorbance, 30 min; 360,000 compounds, 1.4% hits; inhibition, % at 10 µM;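 active = inhibition of 50% or more, scaled per plate between neutral and stimulator controls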;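 note: 0% = DMSO wells given calcium and 100% = 1 mM EGTA wells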
CHOP inh = inhibitors of CHOP induction in ER stress response | CHO-K1 CHOP-promoter luciferase, tunicamycin-induced, 15-18 h | inhibition, % at 10 µM | 220,000 compounds, 3.8% hits | AID 2732;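 active = compounds that reduced the stress-induced luciferase reporter signal by more than about 70% of percent inhibition, limit read from the data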;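 note: 0% = tunicamycin plus vehicle and 100% = wells without tunicamycin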
NR3A LBD binder = modulators (binders) of human NR3A ligand-binding domain. NR3A LBD differential scanning fluorimetry, Tm shift; 0% = protein alone, 100% = glycine-bound protein. Tm shift relative to glycine control, % at 25 µM. 340,000 compounds, 2.5% hits;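 active = melting temperature shift of at least 10% of the positive control shift, at one fixed dose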
WT yeast gro inh = growth inhibition of WT yeast, mitochondrial fusion screen; 190,000 compounds, 2.1% hits; inhibition, % at 10 µM; AID 1362; mitochondrial fusion phenotypic screen, WT strain; in the data active = inhibition above about 58%; tested in S. cerevisiae
EBV gp42 inh = inhibitors of Epstein-Barr virus glycoprotein 42; Q1HVG2; Fluorescence polarization binding assay, mP read-out; inhibition, % (tested at 21.74 µM); 220,000 compounds, 0.42% hits; in the data active = inhibition above about 50%
Target sequence (Q1HVG2 whole entry, looked up): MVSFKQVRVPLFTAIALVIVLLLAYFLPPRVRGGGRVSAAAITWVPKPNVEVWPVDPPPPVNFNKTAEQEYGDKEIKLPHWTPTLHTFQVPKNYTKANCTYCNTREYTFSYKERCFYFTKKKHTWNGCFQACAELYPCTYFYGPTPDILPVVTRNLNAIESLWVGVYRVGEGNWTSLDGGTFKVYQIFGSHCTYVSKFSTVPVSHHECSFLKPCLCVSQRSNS
MPTP counter = mitochondrial membrane potential, counter-screen; shares compounds with MPTP block; isolated mitochondria, Rhodamine 123 fluorescence; inhibition, % at 10 µM; 5,000 compounds, 78% hits; AID 624504; in the data active = inhibition above about 22%;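 note: 0% = DMSO vehicle and 100% = positive control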
MPTP abs DR = dose response confirmation of mitochondrial permeability transition pore inhibitors | 780 compounds, 58% hits | IC50, µM | isolated mitochondria swelling, absorbance | shares compounds with MPTP block; in the data active = IC50 below about 20 µM
MPTP cs DR = MPTP inhibitor counter-screen activity, dose response; 780 compounds, 49% hits; isolated mitochondria counterscreen, fluorescence read-out; shares compounds with MPTP block; IC50, µM; in the data active = IC50 below about 80 µM
* hit, by the source's call; i = inactive; nt = not tested or not shown; ! = repeats disagree. An excerpt weighted towards active compounds, which were near 6.4% of everything screened.

SMILES	Tb MetRS inh	MPTP block	CHOP inh	NR3A LBD binder	WT yeast gro inh	EBV gp42 inh	MPTP counter	others
CC(C)[C@H](NC(=O)OC(C)(C)C)c1cc(C(=O)N[C@@H](C)c2ccccc2)c(N)s1	-1	-1	nt	nt	nt	nt	nt
CCn1cc(C(=O)O)c(=O)c2cc(F)c(N3CCN(C(=S)NC(=O)c4c(OC)cccc4OC)CC3)cc21	0	0	nt	1	nt	nt	nt
COc1ccc(-c2nnc3sc(-c4cccs4)nn23)cc1OC	0	-1	-2	-1	8	-7	nt
Cc1ccc(C(=O)C2=C(O)C(=O)N(Cc3cccnc3)C2c2ccc(Cl)c(Cl)c2)o1 (stereo not drawn)	-1	-2	nt	-2	nt	nt	nt
Nc1nonc1-n1nnc(C(=O)N/N=C/c2ccc(O)cc2)c1COc1ccc(F)cc1	0	2	19	4	nt	-9	nt
CC(=O)c1ccc(NC(=S)NCc2ccc(Cl)cc2Cl)cc1	5	95*	69	16*	-9	13	94*
C#CCOCCOCCOCCNc1nc(N2CCN(C(=O)[C@H](CCCN=C(N)N)n3cc(C(N)[C@H](C)CC)nn3)CC2)nc(N2CCN(C(=O)[C@H](CCCN=C(N)N)n3cc(C(N)[C@@H](C)CC)nn3)CC2)n1 (stereo partly drawn)	0	-4	nt	0	nt	nt	nt
O=C(c1cc(S(=O)(=O)N2CCOCC2)ccc1Cl)N1CCC(Cc2ccccc2)CC1	0	-2	nt	2	nt	nt	nt
O=C(Nc1cc(F)ccc1F)C1CCCN(c2ncnc3c2nc2n3CCCCC2)C1 (stereo not drawn)	-1	0	nt	2	nt	nt	nt
O=C(Nc1ccc(F)c(F)c1)NC1CCCCC1	0	53*	-6	-3	-5	-11	89*
CC1=NN(c2ccccc2)C(=O)/C1=C/c1c(O)n(-c2ccc(F)cc2)[nH]c1=O	-1	61*	-23	11*	22	8	13
O=S(=O)(c1ccc(N2CCCC2)cc1)C(F)(F)F	-1	91*	53	-1	17	4	68*
O=C(Nc1ccc(Nc2ccccc2)cc1)c1ccc(Cl)c([N+](=O)[O-])c1	0	67*	nt	24*	nt	nt	64*
Cn1ccnc1SCc1cc(=O)[nH]c2ccccc12	1	87*	15	0	12	-12	87*
CC1(C)CC(=O)C(C(C2=C(O)CC(C)(C)CC2=O)c2ccc(Br)s2)C(=O)C1 (stereo not drawn)	0	73*	25	1	6	7	80*
c1cncc(Nc2nc(-c3cccnc3)cs2)c1	-1	-5	31	0	-3	-8	nt
FC(F)(F)c1ccc(NC(=S)NCc2ccccc2)cc1	-1	97*	64	2	60*	0	95*
Cc1nc2ccccc2cc1OCc1ccc(Cl)cc1	0	96*	83*	-13	-2	-18	104*
CN(Cc1cnn(C)c1)C(=O)C1CCC(=O)N(Cc2cccc(F)c2)C1 (stereo not drawn)	1	-2	nt	-2	nt	nt	nt
O=C1[C@H]2[C@@H](c3ccc(C(F)(F)F)cc3)N[C@]3(CCCN(Cc4ccc(C(F)(F)F)cc4)C3=O)[C@H]2C(=O)N1Cc1ccccc1	-1	-3	nt	nt	nt	nt	nt
Cn1c(CC(=O)Nc2ccccc2F)nnc1SCC(=O)NC1CCCC1	-1	0	nt	-3	nt	nt	nt
COc1ccccc1OCCCn1c(=O)oc2ccc(C)cc21	-1	0	2	-1	14	-27	nt
CCOC(=O)N1CCN(C(=O)C2COc3ccccc3O2)CC1 (stereo not drawn)	0	0	-27	-1	7	-14	nt
O=C(O)C1CCCCC1C(=O)N1CC=C(c2ccccc2)CC1 (stereo not drawn)	0	74*	44	0	-4	-3	11	MPTP abs DR=>100;MPTP cs DR=>80
COC(=O)C1=C(C)N(Cc2ccccc2)C(=NCc2cccc(C(F)(F)F)c2)N[C@H]1c1cccc(C(F)(F)F)c1	0	88*	nt	-15	nt	nt	-1
SMILES	Tb MetRS inh	MPTP block	CHOP inh	NR3A LBD binder	WT yeast gro inh	EBV gp42 inh	MPTP counter	others
COCCCN(C(=O)CCOc1ccc(C(C)(C)C)cc1)c1c(N)n(Cc2ccccc2)c(=O)[nH]c1=O	0	-1	nt	-2	nt	nt	nt
CCC1CCc2c(c3ccccc3[nH]c2=O)O1 (stereo not drawn)	-1	0	12	-1	6	3	nt
COc1ccccc1OCc1ccc(C(=O)N2CCCCC2)o1	0	-2	nt	0	nt	nt	nt
CCn1cc(C(=O)N2CC(C)CC(C)C2)c(=O)c2cc(S(=O)(=O)N3CCOCC3)ccc21 (stereo not drawn)	0	-1	-23	0	5	3	nt
FC(F)Sc1ccc(NC(=S)NCc2ccccc2)cc1	0	85*	32	12*	60*	6	92*
Cc1ccc(/C=C2/SC(=S)N(c3ccc(S(=O)(=O)Nc4nccs4)cc3)C2=O)cc1	-1	96*	58	4	nt	3	75*
CCn1c(-c2ccco2)nc2ccccc21	0	92*	-7	2	7	-24	2	MPTP abs DR=8.7*;MPTP cs DR=>80
COC(=O)c1cccc2c1C(=O)c1cc([N+](=O)[O-])ccc1-2	0	1	nt	nt	nt	nt	nt
CS(=O)(=O)Nc1ccc(-c2cc(/C=C3\SC(N)=NC3=O)c[nH]c2=O)cc1	1	0	nt	-1	nt	nt	nt
O=[N+]([O-])c1ccc(Oc2ccc(S(=O)(=O)N3CCOCC3)cn2)cc1	0	0	nt	2	nt	nt	nt
Oc1ccccc1CNc1cnc2ccccc2c1	-1	71*	50	-23	-1	-11	59*
Cc1cc(C(=O)CSc2nc3ccc(Cl)cc3[nH]2)c(C)n1Cc1ccco1	1	51*	nt	2	nt	nt	53*
CCN(CC)S(=O)(=O)c1cc(C(=O)c2nccn2C)ccc1Cl	2	-1	14	0	-20	2	nt
CCc1ccc(NC(=O)Nc2ccc3c(c2)N(C)C(=O)CS3)cc1	0	56*	75*	4	-6	1	70*
CCOC(=O)c1cc2sccc2n1CC(=O)O	-1	0	5	1	2	-4	nt
O=[N+]([O-])c1ccc(N/N=C/c2ccccc2)c(F)c1	1	83*	23	36*	9	-6	80*
COc1ccc(/C=C2/SC(=S)N(c3ccc(S(=O)(=O)Nc4nccs4)cc3)C2=O)cc1	0	89*	46	7	nt	-9	64*
Cc1cn2c(N)c(C=C3C=C(Cl)C(=O)C(Cl)=C3)c(=O)nc2s1	0	87*	26	0	0	-167	83*
O=C(NC(NNc1ccc([N+](=O)[O-])cc1)(C(F)(F)F)C(F)(F)F)c1ccccc1Cl	0	90*	55	-3	25	16	84*

Screening results (PubChem BioAssay)
